# High-throughput results (PubChem BioAssay)
# This is a sample that favours compounds with a hit; in the whole collection about 1.6% have one here.
# DAGLB inhibitor: DAGLB lipase inhibitors, primary screen, biochemical, fluorescence, HTS; inhibition, % at 5.17 µM; HEK293T DAGLB membrane lysate, EnzChek fluorogenic substrate; Diacylglycerol lipase-beta (Homo sapiens), Q8NCG7; 0.059% of 340,000 active; in the data active = inhibition above about 34%;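 note: 0% = enzyme with vehicle and 100% = wells lacking enzyme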
# HTRA1 inhibitor: HTRA1 serine protease inhibitors, primary screen, biochemical, fluorescence polarization, HTS; Q92743; recombinant HTRA1, FP-rhodamine activity-based probe; inhibition, % at 5.96 µM; 0.5% of 340,000 active; in the data active = inhibition above about 36%;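 note: 0% = enzyme with DMSO and 100% = wells lacking enzyme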
# SIAE inh: human SIAE inhibitors, primary screen, biochemical, fluorescence polarization, FP-Rh probe, 1536-well HTS. Sialate O-acetylesterase (Homo sapiens), Q9HAT2. SIAE FP-Rh probe binding. inhibition, % at 9.66 µM. 0.69% of 370,000 active;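 active = inhibition above a cutoff: mean of compounds within the control limits plus 3 SD of those, cut at about 17% in these data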;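 note: 0% = plate median of compound wells and 100% = probe without SIAE protein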
# mABHD4 FP: ABHD4 inhibitors, primary screen, biochemical, fluorescence polarization, mouse. (Lyso)-N-acylphosphatidylethanolamine lipase (Mus musculus), Q8VD66. 0.54% of 370,000 active. inhibition, % at 8.92 µM. purified mABHD4, FP-Rh probe fluorescence polarization. AID 720543, 2013;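 active = inhibition exceeding the mean over every tested compound plus 3 SD, cut at about 30% in these data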;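 note: 0% = plate median of compound wells and 100% = S159A mutant with DMSO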
#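 Doses – 8.92 µM, single dose · Material – wild-type mouse ABHD4 protein · Replication – single well per compound (singlicate) · Measure – percent inhibition of probe binding, normalized to plate controls · Schedule – 45 min compound pre-incubation plus 60 min probe step, 25 °C · Detection – fluorescence polarization with parallel and perpendicular emission, 525/598 nm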
# TCR CD3 inh: inhibitors of human TCR-CD3 interaction, primary screen, biochemical, fluorescence, TAMRA-labeled TCR probe; T-cell receptor (TCR); inhibition, % at 9.4 µM; 0.37% of 360,000 active; in the data active = inhibition above about 19%;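 note: recombinant mutant TCR 2C K166C tagged with TAMRA read by polarization; 0% = receptor in buffer alone and 100% = receptor with positive control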
# SIAE confirm: human SIAE inhibitors, retest, confirmation, biochemical, fluorescence polarization, FP-Rh probe, triplicate; shares compounds with SIAE inh; SIAE FP-Rh activity-based probe; inhibition, % at 9.66 µM; 13% of 2,300 active;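 active = mean inhibition of the replicates above the hit cutoff set in the primary screen, cut at about 17% in these data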;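 note: 0% = SIAE with DMSO and probe and 100% = probe without SIAE; inhibitors lower polarization as more probe stays unbound to SIAE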
# * marks the source's active call; other numbers are inactive results; · = not tested or not shown.
SMILES,DAGLB inhibitor,HTRA1 inhibitor,SIAE inh,mABHD4 FP,TCR CD3 inh,SIAE confirm
O=C(Nc1ccccc1)Nc1nnc([C@@H]2C[C@H](O)[C@@H](CO)O2)s1,·,·,47*,5,-5,0
CCOC(=O)c1c(C)nc2sccn12,-4,-2,4,0,7,·
CSc1ccc(/C=C/C(=O)c2ccc(NC(=O)Cc3ccccc3)cc2)cc1,1,-54,31*,-11,51*,45*
CC(C)=C1C(=O)NN(c2cccc(Cl)c2)C1=O,7,8,6,15,-8,·
Oc1ccccc1/C=N/Nc1nccnc1Cl,-1,0,-2,21,-4,·
Cc1cc(C)nc(SCCS(=O)(=O)Cc2ccc(Cl)cc2)n1,-2,-5,20*,1,3,-3
CC(C)CN1C(=O)C[C@]2(C(=O)N(C)c3ccc(NS(=O)(=O)C4CC4)cc32)C1c1ccccc1 (stereo partly drawn),·,·,-16,0,·,·
COc1ccccc1NC1=C(Cl)C(=O)OC1OC(=O)c1ccco1 (stereo not drawn),12,4,-4,6,2,·
COc1ccccc1CN1CCNC(=O)C1CC(=O)NCCCn1cccn1 (stereo not drawn),-2,-5,40*,4,4,8
Cc1cc(C)nc(N2CCCC(C(=O)NC(C)C)C2)n1 (stereo not drawn),-1,8,18*,0,1,-5
O=C(COC(=O)c1ccccc1O)Nc1ccc(N2CCOCC2)cc1,-3,12,17*,-4,-3,-1
C/C(=N\Nc1nc2ccccc2[nH]1)c1cc2ccccc2o1,0,8,24*,29,-4,16
O=C(N/N=C/c1ccc(OCc2ccccc2)cc1)c1ccncc1,1,-16,6,-9,-3,·
CCC(=O)N1CCc2cc(Br)c(S(=O)(=O)NCc3ccccc3OC)cc21,·,·,3,1,·,·
COc1ccc(NC(=O)/C(C#N)=C/c2cccnc2)c(OC)c1,0,-4,5,-1,6,·
Cc1c(C(=O)N2CCCCC2)c(S(=O)(=O)N(C)Cc2ccccc2)c(C)n1C,2,-2,23*,3,-4,-1
CCc1nnc(NC(=O)CCn2cnc3ccccc3c2=O)s1,·,·,22*,-7,2,1
COc1ccc(CNC(=O)O[C@H]2CC[C@@]34CCCN3C(=O)CCC[C@H]4C2)cc1,·,·,-2,0,·,·
Cn1c(=O)c2cc(NC(=S)NCc3ccccc3F)ccc2n1Cc1ccc(F)cc1,·,·,2,0,-4,·
O=C(N[C@H](Cc1ccccc1)C(=O)N1CCN(CC(=O)N2CCCC2)CC1)[C@H]1O[C@@H](n2ccc(=O)[nH]c2=O)[C@H](O)[C@@H]1O,·,·,47*,-1,3,43*
c1ccc(-c2c[nH]c3[n+]2CCCCC3)cc1,-3,-5,19*,0,4,-1
CC1CCC2(CC1)CCC2NCc1ccc(Cl)c(Cl)c1 (stereo not drawn),·,·,2,7,·,·
Cc1cc(/C([O-])=C(/C(=S)Nc2ccc(F)cc2)[n+]2ccccc2)c(C)n1Cc1ccccc1Cl,5,12,22*,7,-2,-2
Cc1ccc(-c2c(NC(=O)Nc3ccc(F)cc3)nc3ncccn23)cc1,·,·,-2,5,·,·
CCN(CC)S(=O)(=O)c1cccc(C(=O)N/N=C/c2cccc(O)c2O)c1,6,14,27*,16,9,-7
COC(=O)C1CN(Cc2ccccc2)CCS(=O)(=O)N1Cc1cn(Cc2ccccc2)nn1 (stereo not drawn),·,·,3,7,·,·
